# SR-BI DiI inh – blocks mouse SR-BI lipid uptake from DiI-HDL; Q61009; ldlA[mSR-BI] CHO cells, DiI-HDL uptake fluorescence, 3 h; inhibition, % at 12.5 µM; 320,000 tested, 0.96% active; AID 488896;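 active = mean replicate inhibition of at least 70% and a set share of replicates each scoring 70 or more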;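 note: 0% = median of neutral control wells and 100% = median of positive control wells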
# Target sequence (Q61009 whole entry, looked up): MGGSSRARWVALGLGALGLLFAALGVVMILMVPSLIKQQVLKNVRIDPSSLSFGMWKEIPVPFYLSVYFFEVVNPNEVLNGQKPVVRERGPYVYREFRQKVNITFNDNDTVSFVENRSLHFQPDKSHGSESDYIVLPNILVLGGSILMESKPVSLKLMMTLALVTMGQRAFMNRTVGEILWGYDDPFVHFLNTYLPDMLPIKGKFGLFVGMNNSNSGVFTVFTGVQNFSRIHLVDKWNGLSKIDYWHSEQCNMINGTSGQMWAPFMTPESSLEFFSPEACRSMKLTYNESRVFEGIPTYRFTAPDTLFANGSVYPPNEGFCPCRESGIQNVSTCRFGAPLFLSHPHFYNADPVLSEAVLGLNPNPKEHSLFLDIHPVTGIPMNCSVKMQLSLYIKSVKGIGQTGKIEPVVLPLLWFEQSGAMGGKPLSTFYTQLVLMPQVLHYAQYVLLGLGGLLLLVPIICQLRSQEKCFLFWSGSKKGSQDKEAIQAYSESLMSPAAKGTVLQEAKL
# sPLA2-III inh – Blocks human group III sPLA2 activity. Q9NZ20. QFRET BODIPY PC-A2 liposome hydrolysis, fluorescence. inhibition, % at 12.2 µM. 370,000 tested, 0.56% active. AID 743126;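 active = inhibition above mean plus 3 SD of compounds lying within the high and low control bounds, cut at about 19% in these data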;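 note: 0% = median of test compound wells and 100% = no enzyme DMSO wells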
# Xi reactivation – activators of X-chromosome reactivation in mouse fibroblasts | activation, % at 7.58 µM | XiGFP mouse fibroblasts, % GFP-positive cells imaging, 3 d; cells co-treated with 5-aza-dC sensitizer; scaled so ellipticine positive control = 100% | 360,000 tested, 0.055% active | AID 743238;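 active = mean normalized replicate activation at least 10% and every replicate at or above 10%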;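 note: 0% = median of on-plate neutral control wells and 100% = ellipticine 6 µM median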
#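 System: SV40-immortalized XiGFP fibroblast cells, line 68-5-11 / Incubation: 3-day compound exposure, then 15 min fixation at room temperature / Compound: single concentration per compound, delivered by pin transfer / Buffer or medium: DMEM plus 5-aza-dC sensitizer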
# ARNT-TACC3 inh – ARNT/TACC3 interaction disruption; Q9Y6A5; AlphaScreen His-ARNT PAS-B/GST-TACC3 binding, luminescence; TACC3 fragment carries E629A point mutation; inhibition, % at 9.99 µM; 390,000 tested, 0.66% active;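 active = mean inhibition of replicates at least 50% and at least half of replicates each reaching 50%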;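 note: 0% = complete ARNT plus TACC3 wells and 100% = ARNT alone without TACC3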
# SR-BI uptake up – enhances SR-BI lipid uptake from DiI-HDL. CHO ldlA[mSR-BI] cells, DiI-HDL uptake fluorescence, 3 h; 100 = double the neutral-control signal. activation, % at 12.5 µM. 320,000 tested, 0.096% active;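 active = mean replicate activation of at least 60% and every replicate at or above 60%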;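 note: 0% = median plate neutral-control signal and 100% = twice that signal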
#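 Test system: SR-BI-overexpressing, LDLR-lacking CHO cells; Also added: labelled HDL, 10 µg/mL; Measured by: bottom-read cell fluorescence after medium removal, ex 550/em 595 nm; Timing: 3 h uptake period with compound, 37 °C; Buffer or medium: F12, 0.5% BSA, 25 mM HEPES; Doses: single compound concentration, delivered by pin transfer.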
# NSD2 inh – NSD2 (human) methyltransferase inhibition. O96028. NSD2 peptide methylation, AlphaScreen, 120 min. inhibition, % at 12.5 µM. 310,000 tested, 0.54% active; in the data active = inhibition above about 50%
# * = called active by the depositor; x = no result shown. This is a sample that favours compounds with a hit; in the whole collection about 2% have one here.
SMILES,SR-BI DiI inh,sPLA2-III inh,Xi reactivation,ARNT-TACC3 inh,SR-BI uptake up,NSD2 inh
COc1ccc(-c2nn(-c3ccccc3)cc2/C=N/NC(=O)c2ccc(Br)o2)cc1,82*,0,x,2,-82,-2
CC1=CC(=C(C#N)c2nc3ccccc3s2)C=C(C)N1Cc1ccco1,109*,4,x,-14,-109,x
C[C@@H]1CN([C@H](C)CO)C(=O)c2cc(-c3ccccc3)cnc2O[C@@H]1CN(C)C(=O)c1cccc(F)c1,x,x,0,x,x,x
Cc1ccc(NC(=O)c2ccc3ccccc3n2)cc1S(=O)(=O)N1CCOCC1,95*,1,0,6,-95,-2
O=C1/C(=N\S(=O)(=O)c2cccs2)C([n+]2ccccc2)=C([O-])c2ccccc21,x,4,-1,-2,x,x
Clc1cccc(N/N=C(\Cc2nc3ccccc3[nH]2)c2ccccc2)c1,63,-2,0,17,-63,0
Cc1ccc(N2CCN(c3ccc(C)cc3)C2c2cccnc2)cc1,17,11,x,1,-17,1
Cc1c(NC(=O)c2cc(-c3cccs3)nc3ccccc23)c(=O)n(-c2ccccc2)n1C,77*,11,0,-2,-77,0
CN(C(=O)NC1CC(=O)N(c2ccc3c(c2)OCCO3)C1)c1ccccc1 (centres undefined),26,5,0,-9,-26,-1
COc1cccc(/C=N/NC(=O)C(=O)NCc2cccnc2)c1O,-6,-7,0,21,6,-15
NC(=S)N/N=C/c1ccc(-c2ccc(SC(F)F)cc2)o1,74*,19,0,10,-74,-1
COc1ccc(CN2CCn3ncc(C(=O)Nc4cc(C)cc(C)c4)c3C2=O)cc1,74*,6,x,0,-74,0
O=[N+]([O-])c1ccc(Sc2cccc3cccnc23)cc1,3,-5,x,16,-3,14
C[C@H](CO)N1C[C@H](C)[C@H](CN(C)C(=O)Nc2ccc3c(c2)OCO3)Oc2ccc(NS(=O)(=O)c3cccs3)cc2C1=O,x,x,-1,-10,x,x
O=[N+]([O-])c1ccc(N/N=C/c2c[nH]c3ccccc23)c(S(=O)(=O)Nc2ccc(Cl)cc2)c1,94*,1,x,-9,-94,-1
C[C@@H]1CN([C@H](C)CO)C(=O)c2cc(C3=CCCCC3)cnc2O[C@H]1CN(C)C(=O)Nc1ccccc1,x,x,0,-3,x,x
COc1ccccc1NC(=O)Nc1nc(CC(=O)Nc2ccc(OC)c(OC)c2)cs1,82*,1,0,16,-82,1
CCc1nnc(NC(=O)c2ccc(OCc3c(C)noc3C)c(OC)c2)s1,84*,-3,0,8,-84,-5
CC(C)C(=O)N[C@H]1[C@H](O)CCC[C@]12C(=O)N(Cc1ccccc1)c1ccccc12,x,1,x,x,x,x
CC(=O)c1sc(NC(=O)c2cc(-c3ccccc3)nn2-c2ccccc2)nc1C,80*,2,0,x,-80,-1
Cc1ccccc1Nc1c([N+](=O)[O-])ccc2c1=NC1(CCCCC1)N=2,83*,13,x,0,-83,8
O=C(N/N=C/c1cc([N+](=O)[O-])ccc1O)c1cccc(N2CCCC2=O)c1,117*,2,0,78*,-117,0
COc1ccc(N(CC(=O)NC2CCCC2)C(=O)Cn2nnc(-c3ccc(C)cc3)n2)cc1OC,29,4,x,21,-29,-2
C[C@H]1CN([C@@H](C)CO)S(=O)(=O)c2ccc(-c3cccnc3)cc2O[C@H]1CN(C)C(=O)NC1CCCC1,x,x,0,-2,x,x
COc1cccc(C(=O)Nc2ccc(NC(=O)c3ccco3)nc2)c1,7,1,x,6,-7,1
SMILES,SR-BI DiI inh,sPLA2-III inh,Xi reactivation,ARNT-TACC3 inh,SR-BI uptake up,NSD2 inh
CC(NC(=O)COC(=O)c1cc(Cl)nc(Cl)c1)c1ccccc1 (centres undefined),-12,2,0,-8,12,-4
CCOc1ccccc1NC(=O)c1cccc2ccccc12,70*,-2,0,-10,-70,-3
Cc1nnc(NC(=O)c2ccc(S(=O)(=O)N3CCCCCC3)cc2)o1,-10,-5,x,43,10,x
Cc1cc(C)cc(NC(=O)c2cc3c(=O)n4ccccc4nc3s2)c1,78*,9,0,-7,-78,-4
CCCc1cc(N2CCCC2)n2nc(C)c(-c3ccccc3)c2n1,78*,3,x,-5,-78,7
C[C@@H]1CN([C@H](C)CO)C(=O)c2cc(C#CC3CCCCC3)cnc2O[C@@H]1CN(C)C(=O)c1ccncc1,x,x,0,-7,x,x
O=[N+]([O-])c1cccc(S(=O)(=O)Nc2nc3ccccc3nc2Nc2cccc(S(=O)(=O)N3CCCCC3)c2)c1,76*,-9,0,-5,-76,x
Cc1ccc(C)c(N2C(=O)c3ccc(C(=O)OCC(=O)c4c(N)n(C)c(=O)n(C)c4=O)cc3C2=O)c1,22,-2,0,1,-22,0
N#CC1=C(N)NC(SCC(=O)c2ccc(Br)cc2)=C(C#N)C12CCCCC2,26,-48,0,-9,-26,2
CNc1sc(C(=O)c2ccc(F)cc2)c(N)c1-c1nc2ccccc2s1,90*,9,x,2,-90,3
CC(=O)NC1=C(NC2CCS(=O)(=O)C2)C(=O)c2ccccc2C1=O (centres undefined),-16,2,0,5,16,69*
S=C(Nc1ccc2nsnc2c1)NC1CCCCC1,-38,10,0,25*,38,11
C[C@@H]1CCCCO[C@H](CN(C)C(=O)CCC(F)(F)F)[C@H](C)CN([C@@H](C)CO)C(=O)c2cc(NC(=O)CCC(F)(F)F)ccc2O1,x,x,0,-5,x,x
CC(C)NC(=O)Nc1cccc2c1O[C@@H](CN(C)Cc1ccc3c(c1)OCO3)[C@@H](C)CN([C@H](C)CO)C2=O,x,x,0,x,x,x
O=C(Nc1ccn(CCCNCCc2ccccn2)c(=O)n1)OCc1ccccc1,x,15,0,x,x,x
Cc1cccc(NC(=O)CSc2nc3ccccc3c(=O)n2CC2CCCO2)c1 (centres undefined),80*,-2,0,1,-80,-4
O=C(Nc1ccc(Cl)cc1Cl)c1cccc(N2C(=O)C=CC2=O)c1,24,23*,0,-3,-24,x
O=[N+]([O-])c1ccc(-c2c(-c3ccccc3)ncc3cc(F)ccc23)cc1,86*,2,0,-8,-86,x
CCCCOc1cccc(OCC(=O)Nc2nc3ccccc3[nH]2)c1,-24,9,0,-6,24,0
O=C(CSC1=NNC(c2ccccn2)S1)Nc1ccc(C(F)(F)F)cc1 (centres undefined),95*,1,3,76*,-95,-7
